# Test results as given in ChEMBL document CHEMBL3758104, “Reinvestigating Old Pharmacophores: Are 4-Aminoquinolines and Tetraoxanes Potential Two-Stage Antimalarials?” (J Med Chem, 2016).
# What was measured:
# Plasmodium berghei [1] = test: Antimalarial activity against sporozoite stage of Plasmodium berghei ANKA infected in C57BL/6J mouse assessed as reduction in liver parasite load at 50 mg/kg/, po administered for 3 days measured after 48 hrs by qRT-PCR analysis relative to control; assay type: functional; design: scale not given: the % may be the effect or the level left
# Summary of the method: (§1)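 C57BL/6J mice, five per group, infected iv with luciferase-expressing P. berghei ANKA sporozoites. Compound given by oral gavage in DMSO + sunflower oil 24 h before, at, and 24 h after infection; controls got vehicle. Liver load measured 48 h post-infection by qRT-PCR of P. berghei 18S rRNA normalised to mouse Hprt, as % of controls; mean of two independent experiments.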
# Plasmodium berghei [2] = test: Antimalarial activity against sporozoite stage of Plasmodium berghei ANKA infected in C57BL/6J mouse assessed as reduction in liver parasite load at 100 mg/kg/, po administered for 3 days measured after 48 hrs by qRT-PCR analysis relative to control; assay type: functional; design: scale not given: the % may be the effect or the level left; summary of the method: as §1
# Plasmodium berghei [3] = test: Antimalarial activity against sporozoite stage of Plasmodium berghei infected in human Huh7 cells assessed as inhibition of parasite infection pre-incubated for 24 hrs followed by parasite infection measured after 48 hrs by bioluminescence assay; assay type: functional, organism-based; conditions: Huh-7
# Plasmodium berghei [4] = test: Antimalarial activity against sporozoite stage of Plasmodium berghei infected in human Huh7 cells assessed as remaining parasite infection at 5 uM pre-incubated for 24 hrs followed by parasite infection measured after 48 hrs by bioluminescence assay; conditions: Huh-7
# Plasmodium falciparum = test: Antimalarial activity against 4th to 5th gametocyte stage of Plasmodium falciparum 3D7elo1-pfs16-CBG99 assessed as inhibition of gametocyte viability by luciferase reporter gene assay; assay type: functional, organism-based
# Summary of the method: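 Stage IV–V gametocytes of luciferase-expressing 3D7elo1-pfs16-CBG99 strain (CBG99 under pfs16 promoter); luciferase activity as viability read-out. Viability = 100×(treated−blank)/(untreated−blank), blank = 100 nM epoxomicin-treated sample. Epoxomicin and dihydroartemisinin as positive controls. IC50 from nonlinear regression of dose–response; mean of three experiments in duplicate.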
# [5] = Selectivity ratio of IC50 for IV to V gametocyte stage of Plasmodium falciparum 3D7elo1-pfs16-CBG99 to IC50 for sporozoite stage of Plasmodium berghei infected in human Huh7; assay type: functional, Huh-7
smiles,measurement,setting,value
CCCNC(=O)CCC(C)[C@H]1CC[C@H]2[C@@H]3[C@H](OC(C)=O)C[C@@H]4CC5(CC[C@]4(C)[C@H]3C[C@H](OC(C)=O)[C@]12C)OOC1(CCCCC1)OO5 (stereo partly specified),Activity,Plasmodium berghei [1],60%
same,Activity,Plasmodium berghei [2],91%
same,IC50,Plasmodium berghei [3],330 nM
same,% infection at 5 µM,Plasmodium berghei [4],0.55%
same,IC50,Plasmodium falciparum,1160 nM
same,Ratio IC50,[5],3.5
